From publication PMC11130662 (Heliyon, 2024)
≈ marks a conversion by molar mass, not a printed value.

How the values were obtained:
HepG2 cells = assay: In-vitro cytotoxicity MTT assay on HepG2 cell line; assay type: cell-based, human; conditions: 125 μg/ml, third day
In short: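 HepG2 monolayers in phenol-red-free DMEM with 10 % FCS, penicillin and streptomycin, grown 48 h at 37 °C/5 % CO2 to confluency. Test compound in DMSO at 25, 50, 75, 100, 125 µg; medium-only negative control with matched DMSO. After 48 h at 37 °C, MTT (5 mg/mL) added for 4 h, then DMSO-dissolved formazan read at 570/655 nm. Triplicate; viability relative to untreated cells.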

[1] = tested on: E. granulosus protoscoleces; assay: Protoscolicidal; assay type: cell-based; conditions: Echinococcus granulosus; for IC50: read-out: IC50 protoscolicidal activity; for viability at 25 µg/mL / viability at 50 µg/mL / viability at 75 µg/mL / viability at 100 µg/mL / viability at 125 µg/mL: read-out: viability of protoscoleces
In short: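 Protoscoleces came from hydatid cysts of naturally infected sheep, settled without centrifugation, washed three times in HBSS, and cultured in RPMI 1640 (12 mM HEPES, glutamine, antibiotics, amphotericin B, 10 % FCS, glucose). Within 10 days, ~500 protoscoleces in 20 ml medium received test compound at 25–125 µg/ml; DMSO control. Viability was scored by motility and 0.1 % trypan blue exclusion in 10 random fields (10X). Triplicate; IC50 by nonlinear regression.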

[2] = tested on: protoscoleces and metacestodes of Echinococcus granulosus; conditions: cited from earlier work

Row | Compound | cell survival rate of HepG2 (HepG2 cells) | IC50 [1] | viability at 25 µg/mL [1] | viability at 50 µg/mL [1] | viability at 75 µg/mL [1] | viability at 100 µg/mL [1] | viability at 125 µg/mL [1] | antiechinococcal activity [2]
1 | Cc1ccc(NC(=O)c2cccc3ccccc23)cc1 [Compound 10, N-p-tolyl-1-naphthamide] | 40% | 29.5 µg/mL (≈ 113 µM) | 47.3% | 20% | 10.3% | 0% | 0% | 
2 | Cc1ccc(NC(=O)c2c(F)c(F)c(F)c(F)c2F)cc1 [Compound 20, 2,3,4,5,6-pentafluoro-N-p-tolylbenzamide] | 32% | 39.5 µg/mL (≈ 131 µM) | 54.3% | 50.6% | 18.3% | 9.6% | 0% | 
3 | CC(=O)Oc1ccccc1C(=O)Nc1ncc([N+](=O)[O-])s1 [Nitazoxanide] |  |  |  |  |  |  |  | potent antiechinococcal activity
4 | Cc1ccc(NC(=O)c2cc([N+](=O)[O-])cc([N+](=O)[O-])c2)cc1 [Compound 6, 3,5-dinitro-N-p-tolylbenzamide] | 36% | 77 µg/mL (≈ 256 µM) | 72.6% | 66.6% | 53.6% | 43% | 32.3% | 
5 | Cc1ccc(NC(=O)c2ccc(OC(F)(F)F)cc2)cc1 [Compound 16, N-p-tolyl-4-(trifluoromethoxy)benzamide] | 38% | 66.5 µg/mL (≈ 225 µM) | 72.6% | 62.6% | 45.3% | 39.6% | 30% | 
6 | CCCCCc1ccc(C(=O)Nc2ccc(C)cc2)cc1 [Compound 18, 4-pentyl-N-p-tolylbenzamide] | approximately 54% | 45 µg/mL (≈ 160 µM) | 63.3% | 49.6% | 38.3% | 29% | 21% | 
